Data set [1] in a line: Inhibition of LuxR-dependent quorum sensing activity in Escherichia coli harboring reporter plasmid LuxI-GFP assessed as reduction in 3-oxo-C6-HSL-induced GFP expression measured every 15 mins for 14 hrs by fluorescence assay. The method in brief:
(§1)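 luxI-gfp E. coli reporter grown 16 h at 37 °C, shaking 180 rpm, then diluted to OD450 0.1 in BT minimal medium with 10% A10, 0.5% glucose and 0.5% Casamino Acids. 3-oxo-C6-HSL added at 10 nM final. Compounds run in triplicate as 2-fold dilutions from 100 μg/ml. GFP (ex 485/em 535) and OD450 read every 15 min for 14 h at 34 °C. IC50 taken from GFP curves.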

The target in data set [2] is T1, HTH-type quorum-sensing regulator RhlR (Pseudomonas aeruginosa (strain ATCC 15692 / PAO1 / 1C / PRS 101 / LMG12228)) (UniProt P54292).
T1 sequence (whole entry): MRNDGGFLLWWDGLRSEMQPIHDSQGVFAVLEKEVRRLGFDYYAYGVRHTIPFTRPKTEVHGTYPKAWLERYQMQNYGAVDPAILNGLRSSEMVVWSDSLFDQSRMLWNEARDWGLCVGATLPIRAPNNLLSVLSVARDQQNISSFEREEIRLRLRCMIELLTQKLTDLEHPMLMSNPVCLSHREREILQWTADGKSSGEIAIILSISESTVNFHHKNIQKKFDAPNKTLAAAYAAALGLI
Put plainly: Inhibition of RhlR-dependent quorum sensing activity in Pseudomonas aeruginosa harboring reporter plasmid rhlA-gfp assessed as reduction in GFP expression up to 100 ug/ml measured every 15 mins for 14 hrs by fluorescence assay. In a few lines: (§2)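 P. aeruginosa lasB-gfp and rhlA-gfp reporters, grown 16 h at 37 °C with shaking, then diluted to OD450 0.1 in BT minimal medium (10% A10, 0.5% glucose, 0.5% Casamino Acids). No added signal molecule. Fluorescence at 485/535 nm and growth monitored every 15 min for 14 h at 34 °C. Concentrations up to 100 µg/ml.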

In another data set the test system is Pseudomonas aeruginosa. Description: Inhibition of LasR-dependent quorum sensing activity in Pseudomonas aeruginosa harboring reporter plasmid lasB-GFP assessed as reduction in GFP expression up to 100 ug/ml measured every 15 mins for 14 hrs by fluorescence assay. In a few lines: as §2
The next data set deals with Saccharomyces cerevisiae. Description: Inhibition of yeast Pma1 at 100 uM preincubated for 30 mins by spectrophotometric method. In a few lines: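 Pma1 purified from Saccharomyces cerevisiae plasma membrane, 0.5 µg per reaction. Enzyme preincubated 30 min at room temperature with 100 µM compound. Reaction buffer: 5 mM ATP, 10 mM MgSO4, 50 mM KNO3, 5 mM NaN3, 3.5 mM molybdate, 20 mM MES-KOH pH 5.9. Run 30 min, then stopped with acidic molybdate/ascorbate/SDS. Released phosphate read at 860 nm after arsenite-citrate treatment (Baginski method).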

Data set [3] relates to Escherichia coli. Description: Growth inhibition of Escherichia coli at 0.39 to 100 ug/ml. The method in brief:
as §1

Data set [4] deals with Escherichia coli. Put plainly: Inhibition of LuxR-dependent quorum sensing activity in Escherichia coli harboring reporter plasmid LuxI-GFP assessed as reduction in 3-oxo-C6-HSL-induced GFP expression up to 100 ug/ml measured every 15 mins for 14 hrs by fluorescence assay. In a few lines: as §1

The structures appear in SMILES notation. ≈ marks a conversion by molar mass, not a printed value. Calls of active or inactive are those of the source. The calls are words filed in the database; no cut-off is given here.

For orientation: IC50 means the concentration that inhibits the measured activity by half.

As for `COC(=O)c1ccc(OCC(=O)Nc2ccccc2)cn1`, in data set [1], the IC50 was 64 µg/mL (≈ 224 µM). The inhibition result (in data set [2]; with Pseudomonas aeruginosa; in the data set on Saccharomyces cerevisiae) was “inactive” in each case. Further, the “growth inhibition (GI)” value in the data set on Escherichia coli [3] is listed as “Non-Toxic”.

Regarding `CCCOc1ccc(C(=O)O)nc1`, the inhibition result with Escherichia coli [4] was “Active”. The inhibition entry (in data set [2]; with Pseudomonas aeruginosa; in the data set with Saccharomyces cerevisiae) was “inactive” throughout. The “growth inhibition (GI)” value in the data set on Escherichia coli [3] is given as “Toxic”.

Take `CCOC(=O)c1ccc(Br)cn1`: the inhibition entry (in data set [2]; in the data set with Pseudomonas aeruginosa; in the data set on Saccharomyces cerevisiae) was “inactive” throughout.

As to `COC(=O)c1ccc(-c2ccco2)cn1`, the inhibition result (in data set [2]; in the data set on Pseudomonas aeruginosa; in the data set on Saccharomyces cerevisiae) was “inactive” throughout.

Take `Cc1cc(-c2ccc(C(=O)O)nc2)c2ccccc2n1`: the inhibition result (in the data set with Escherichia coli [4]; in data set [2]; in the data set with Pseudomonas aeruginosa; in the data set with Saccharomyces cerevisiae) was “inactive” each time. In addition, the “growth inhibition (GI)” value with Escherichia coli [3] is on record as “Non-Toxic”.

Consider `COc1cccc(-c2ccc(C(=O)O)nc2)n1`, for which the inhibition entry (in data set [2]; in the data set on Pseudomonas aeruginosa; with Saccharomyces cerevisiae) was “inactive” throughout.

Consider `O=C(O)c1ccc(-c2ccnc3ccccc23)cn1`, for which the inhibition result (in data set [2]; in the data set with Pseudomonas aeruginosa; in the data set on Saccharomyces cerevisiae) was “inactive” in each case.

Consider `CCCNC(=O)c1ccc(NCCC)cn1`, for which the inhibition entry (in data set [2]; in the data set on Pseudomonas aeruginosa; in the data set on Saccharomyces cerevisiae) was “inactive” throughout.

Turning to `COC(=O)c1ccc(-c2cc(C)nc3ccccc23)cn1`, the inhibition result (in data set [2]; in the data set with Pseudomonas aeruginosa; in the data set with Saccharomyces cerevisiae) was “inactive” in each case.

Regarding `O=C(O)c1ccc(OCC2CC2)cn1`, the inhibition entry with Escherichia coli [4] was “Active”. Also, the inhibition result (in data set [2]; with Pseudomonas aeruginosa; in the data set with Saccharomyces cerevisiae) was “inactive” each time. In addition, the “growth inhibition (GI)” value in the data set on Escherichia coli [3] is listed as “Toxic”.

`COC(=O)c1ccc(-c2nccs2)cn1`: the inhibition result (in data set [2]; in the data set with Pseudomonas aeruginosa; in the data set with Saccharomyces cerevisiae) was “inactive” each time.

Turning to `O=C(O)c1ccc(-c2cccc3ccccc23)cn1`, the inhibition entry (in data set [2]; with Pseudomonas aeruginosa; in the data set with Saccharomyces cerevisiae) was “inactive” throughout.

On to `COC(=O)c1ccc(-c2ccnc3cc(OC)ccc23)cn1`, for which the inhibition entry (in data set [2]; in the data set on Pseudomonas aeruginosa; with Saccharomyces cerevisiae) was “inactive” in each case.

As to `O=C(O)c1ccc(-c2nccs2)cn1`, the inhibition result (in the data set on Escherichia coli [4]; in data set [2]; in the data set on Pseudomonas aeruginosa; with Saccharomyces cerevisiae) was “inactive” each time. Besides, the “growth inhibition (GI)” value with Escherichia coli [3] is reported as “Non-Toxic”.

As for `C=CCSS/C=C\C[S+]([O-])CC=C` (stereo not drawn) [(Z)-Ajoene], in data set [1], the 50% inhibitory concentration (IC50) is 4 µg/mL (≈ 17.1 µM).

As to `CCOC(=O)c1ccc(-c2cccc3ccccc23)cn1`, the inhibition entry (in data set [2]; in the data set with Pseudomonas aeruginosa; in the data set with Saccharomyces cerevisiae) was “inactive” each time.

With `COC(=O)c1ccc(OCC2CC2)cn1`, the IC50 in data set [1] turned out to be 14 µg/mL (≈ 67.6 µM). Moreover, the inhibition entry (in data set [2]; in the data set with Pseudomonas aeruginosa; in the data set with Saccharomyces cerevisiae) was “inactive” in each case. The “growth inhibition (GI)” value in the data set with Escherichia coli [3] is listed as “Non-Toxic”.

For `COC(=O)c1ccc(-c2ccc3cn(C)nc3c2)cn1`, the inhibition entry (in data set [2]; with Pseudomonas aeruginosa; with Saccharomyces cerevisiae) was “inactive” throughout.

For `O=C(COc1ccc(C(=O)O)nc1)Nc1ccccc1`, the inhibition entry (in the data set on Escherichia coli [4]; in data set [2]; with Pseudomonas aeruginosa; with Saccharomyces cerevisiae) was “inactive” throughout. The “growth inhibition (GI)” value with Escherichia coli [3] is on record as “Non-Toxic”.

Turning to `CCCOc1ccc(C(=O)OC)nc1`, the inhibition entry (in data set [2]; with Pseudomonas aeruginosa; in the data set on Saccharomyces cerevisiae) was “inactive” each time. The “growth inhibition (GI)” value in the data set on Escherichia coli [3] was “Non-Toxic”.

On to `Cc1ccc(-c2ccc(C(=O)O)nc2)s1`, for which the inhibition result (in data set [2]; in the data set with Pseudomonas aeruginosa; with Saccharomyces cerevisiae) was “inactive” throughout.

Take `Cc1ccc(-c2ccc(C(=O)O)nc2)cc1`: the inhibition result (in data set [2]; in the data set with Pseudomonas aeruginosa; with Saccharomyces cerevisiae) was “inactive” in each case.

With `O=C(O)c1ccc(Cc2ccccc2)cn1`, the inhibition entry (in data set [2]; in the data set with Pseudomonas aeruginosa; in the data set on Saccharomyces cerevisiae) was “inactive” throughout.

In the case of `O=C(O)c1ccc(-c2ccco2)cn1`, the inhibition entry in the data set on Escherichia coli [4] is “Active”. The inhibition result (in data set [2]; with Pseudomonas aeruginosa; in the data set with Saccharomyces cerevisiae) was “inactive” each time. Further, the “growth inhibition (GI)” value in the data set on Escherichia coli [3] is “Toxic”.

Turning to `COc1ccc2nccc(-c3ccc(C(=O)O)nc3)c2c1`, the inhibition entry (in the data set with Escherichia coli [4]; in data set [2]; in the data set on Pseudomonas aeruginosa; with Saccharomyces cerevisiae) was “inactive” in each case. The “growth inhibition (GI)” value in the data set on Escherichia coli [3] was “Non-Toxic”.

As for `CCOC(=O)c1ccc(CSCC)cn1`, the inhibition entry (in data set [2]; in the data set on Pseudomonas aeruginosa; with Saccharomyces cerevisiae) was “inactive” throughout.

In the case of `COC(=O)c1ccc(-c2ccnc3ccc(OC)cc23)cn1`, the inhibition result (in data set [2]; with Pseudomonas aeruginosa; with Saccharomyces cerevisiae) was “inactive” throughout.

For the compound `COC(=O)c1ccc(-c2cccc(OC)n2)cn1`, in data set [1], the half-inhibitory concentration (IC50) amounted to 95 µg/mL (≈ 389 µM). Besides, the inhibition entry (in data set [2]; with Pseudomonas aeruginosa; with Saccharomyces cerevisiae) was “inactive” each time. Also, the “growth inhibition (GI)” value in the data set on Escherichia coli [3] is on record as “Non-Toxic”.

With `O=C(O)c1ccc(Br)cn1`, the inhibition result (in data set [2]; in the data set with Pseudomonas aeruginosa; in the data set on Saccharomyces cerevisiae) was “inactive” each time.

Take `COc1ccc2c(-c3ccc(C(=O)O)nc3)ccnc2c1`: the inhibition entry (in data set [2]; with Pseudomonas aeruginosa; in the data set with Saccharomyces cerevisiae) was “inactive” each time.

On to `O=C(O)c1ccc(-c2ccccc2)cn1`, for which the inhibition result (in data set [2]; in the data set on Pseudomonas aeruginosa; in the data set on Saccharomyces cerevisiae) was “inactive” in each case.

For the compound `COC(=O)c1ccc(Cc2ccccc2)cn1`, the inhibition result (in data set [2]; in the data set with Pseudomonas aeruginosa; with Saccharomyces cerevisiae) was “inactive” each time.

Consider `O=C(O)COc1ccc(C(=O)O)nc1`, for which the inhibition result (in the data set on Escherichia coli [4]; in data set [2]; in the data set on Pseudomonas aeruginosa; in the data set with Saccharomyces cerevisiae) was “inactive” throughout.

On to `COC(=O)c1ccc(-c2ccc(C)s2)cn1`, for which the inhibition entry (in data set [2]; with Pseudomonas aeruginosa; in the data set with Saccharomyces cerevisiae) was “inactive” each time.

Turning to `COC(=O)c1ccc(-c2ccnc3ccccc23)cn1`, the inhibition entry (with Escherichia coli [4]; in data set [2]; in the data set with Pseudomonas aeruginosa; in the data set with Saccharomyces cerevisiae) was “inactive” in each case. Further, in the data set with Escherichia coli [3], the “growth inhibition (GI)” value is listed as “Non-Toxic”.

Regarding `CCOC(=O)c1ccc(-c2ccc(C)cc2)cn1`, the inhibition result (in data set [2]; with Pseudomonas aeruginosa; in the data set on Saccharomyces cerevisiae) was “inactive” each time.

Regarding `Cn1cc2ccc(-c3ccc(C(=O)O)nc3)cc2n1`, the inhibition entry (in data set [2]; in the data set on Pseudomonas aeruginosa; in the data set with Saccharomyces cerevisiae) was “inactive” each time.

With `CCOC(=O)c1ccc(-c2ccccc2)cn1`, the IC50 in data set [1] is 12 µg/mL (≈ 52.8 µM). Besides, the inhibition result (in data set [2]; with Pseudomonas aeruginosa; in the data set with Saccharomyces cerevisiae) was “inactive” each time. Also, the “growth inhibition (GI)” value in the data set with Escherichia coli [3] is “Non-Toxic”.

Source of the values: ChEMBL document CHEMBL4002598, “Fusaric acid and analogues as Gram-negative bacterial quorum sensing inhibitors” (Eur J Med Chem, 2017).
